Results taken from ChEMBL document CHEMBL1287776, “Synthesis and biological evaluations of P4-benzoxaborole-substituted macrocyclic inhibitors of HCV NS3 protease” (Bioorg Med Chem Lett, 2010).

Test system: not listed separately
Assay: Inhibition of HCV 1a NS3/4A protease by FRET assay
Set-up: species or system Hepatitis C virus subtype 1a
Settings: not given
Summary of the method: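 FRET assay with the genotype 1a NS3/4A protease domain and a fluorogenic peptide substrate. Buffer is 50 mM HEPES, 20% sucrose, 5 mM DTT and 0.05% NP-40. Initial rates are read at ex 490/em 520 nm. IC50 values are means of duplicate or triplicate experiments.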

Row | IC50 | SMILES
1 | 0.4 nM | O=C(Nc1ccc2c(c1)B(O)OC2)N[C@H]1CCCCC/C=C\[C@@H]2C[C@@]2(C(=O)NS(=O)(=O)C2CC2)NC(=O)C2C[C@@H](OC(=O)N3Cc4cccc(F)c4C3)CN2C1=O (some centres undefined)
2 | 1.6 nM | O=C(N[C@H]1CCCCC/C=C\[C@@H]2C[C@@]2(C(=O)NS(=O)(=O)C2CC2)NC(=O)C2C[C@@H](OC(=O)N3Cc4cccc(F)c4C3)CN2C1=O)Oc1ccc2c(c1)B(O)OC2 (some centres undefined)
3 | 2.4 nM | O=C(N[C@H]1CCCCC/C=C\[C@@H]2C[C@@]2(C(=O)NS(=O)(=O)C2CC2)NC(=O)C2C[C@@H](OC(=O)N3Cc4cccc(F)c4C3)CN2C1=O)Oc1ccc2c(c1)COB2O (some centres undefined)
4 | 0.4 nM | O=C(NCc1ccc2c(c1)B(O)OC2)N[C@H]1CCCCC/C=C\[C@@H]2C[C@@]2(C(=O)NS(=O)(=O)C2CC2)NC(=O)C2C[C@@H](OC(=O)N3Cc4cccc(F)c4C3)CN2C1=O (some centres undefined)
5 | < 0.2 nM | O=C(Nc1cc2c(cc1F)COB2O)N[C@H]1CCCCC/C=C\[C@@H]2C[C@@]2(C(=O)NS(=O)(=O)C2CC2)NC(=O)C2C[C@@H](OC(=O)N3Cc4cccc(F)c4C3)CN2C1=O (some centres undefined)
6 | 0.4 nM | CC1OB(O)c2cc(NC(=O)N[C@H]3CCCCC/C=C\[C@@H]4C[C@@]4(C(=O)NS(=O)(=O)C4CC4)NC(=O)C4C[C@@H](OC(=O)N5Cc6cccc(F)c6C5)CN4C3=O)c(F)cc21 (some centres undefined)
7 | 0.6 nM | COc1cnc(O[C@@H]2CC3C(=O)N[C@]4(C(=O)NS(=O)(=O)C5CC5)C[C@H]4/C=C\CCCCC[C@H](NC(=O)Nc4ccc5c(c4)B(O)OC5)C(=O)N3C2)c2cc(Cl)ccc12 (some centres undefined)
8 | 0.4 nM | COc1cnc(O[C@@H]2CC3C(=O)N[C@]4(C(=O)NS(=O)(=O)C5CC5)C[C@H]4/C=C\CCCCC[C@H](NC(=O)NCc4ccc5c(c4)B(O)OC5)C(=O)N3C2)c2cc(Cl)ccc12 (some centres undefined)
9 | 5.6 nM | COc1ccc2c(O[C@@H]3CC4C(=O)N[C@]5(C(=O)NS(=O)(=O)C6CC6)C[C@H]5/C=C\CCCCC[C@H](NC(=O)Nc5ccc6c(c5)B(O)OC6)C(=O)N4C3)cc(-c3nc(C(C)C)cs3)nc2c1C (some centres undefined)
10 | 4.1 nM | COc1ccc2c(O[C@@H]3CC4C(=O)N[C@]5(C(=O)NS(=O)(=O)C6CC6)C[C@H]5/C=C\CCCCC[C@H](NC(=O)NCc5ccc6c(c5)B(O)OC6)C(=O)N4C3)cc(-c3nc(C(C)C)cs3)nc2c1C (some centres undefined)
11 | 0.4 nM | CC(C)(C)OC(=O)N[C@H]1CCCCC/C=C\[C@@H]2C[C@@]2(C(=O)NS(=O)(=O)C2CC2)NC(=O)[C@@H]2C[C@@H](OC(=O)N3Cc4cccc(F)c4C3)CN2C1=O [DANOPREVIR]
12 | 10 nM | COc1ccc2c(O[C@@H]3C[C@H]4C(=O)N[C@]5(C(=O)NS(=O)(=O)C6CC6)C[C@H]5/C=C\CCCCN(C)C(=O)[C@@H]4C3)cc(-c3nc(C(C)C)cs3)nc2c1C [SIMEPREVIR]

Organism: Rattus norvegicus
Assay: Metabolic absorption in rat
Type: ADME, organism-based
Settings: in vivo
Summary of the method: (§1)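 Rat pharmacokinetics with blood drawn from both the jugular and portal veins after oral dosing, with IV dosing as reference. Absorption is calculated from portal vein drug levels. Oral bioavailability is calculated from jugular vein levels, each compared with levels after IV administration.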

Row | Activity | SMILES
13 | 0.9% | O=C(Nc1ccc2c(c1)B(O)OC2)N[C@H]1CCCCC/C=C\[C@@H]2C[C@@]2(C(=O)NS(=O)(=O)C2CC2)NC(=O)C2C[C@@H](OC(=O)N3Cc4cccc(F)c4C3)CN2C1=O (some centres undefined)
14 | 0.6% | O=C(NCc1ccc2c(c1)B(O)OC2)N[C@H]1CCCCC/C=C\[C@@H]2C[C@@]2(C(=O)NS(=O)(=O)C2CC2)NC(=O)C2C[C@@H](OC(=O)N3Cc4cccc(F)c4C3)CN2C1=O (some centres undefined)
15 | 17.4% | CC(C)(C)OC(=O)N[C@H]1CCCCC/C=C\[C@@H]2C[C@@]2(C(=O)NS(=O)(=O)C2CC2)NC(=O)[C@@H]2C[C@@H](OC(=O)N3Cc4cccc(F)c4C3)CN2C1=O [DANOPREVIR]

Same assay, conditions: in vivo, BLD = below limit of detection

Row | Activity | SMILES
16 | BLD | COc1ccc2c(O[C@@H]3CC4C(=O)N[C@]5(C(=O)NS(=O)(=O)C6CC6)C[C@H]5/C=C\CCCCC[C@H](NC(=O)NCc5ccc6c(c5)B(O)OC6)C(=O)N4C3)cc(-c3nc(C(C)C)cs3)nc2c1C (some centres undefined)

Test system: Hepatitis C virus
Assay: Antiviral activity against HCV 1b infected in human Huh-7 cells after 48hrs by luciferase assay
Type: functional, organism-based, Hepacivirus hominis
Settings: genotype 1b, Huh-7, 48 h
Summary of the method: (§2)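 Subgenomic (NS3-NS5B) luciferase replicon cells for genotype 1a or 1b. The 1b ET line is stably transfected with a firefly luciferase-ubiquitin-neo replicon carrying cell culture adaptive mutations. Cells are seeded at 5 × 10³/well onto compounds in 1% DMSO final. Luciferase is read after 48 h. EC50 comes from an 11-point, 3-fold dilution curve, as % inhibition versus no-compound control, with a four-parameter logistic fit.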

Row | EC50 | SMILES
17 | 3.7 nM | O=C(Nc1ccc2c(c1)B(O)OC2)N[C@H]1CCCCC/C=C\[C@@H]2C[C@@]2(C(=O)NS(=O)(=O)C2CC2)NC(=O)C2C[C@@H](OC(=O)N3Cc4cccc(F)c4C3)CN2C1=O (some centres undefined)
18 | 15 nM | O=C(N[C@H]1CCCCC/C=C\[C@@H]2C[C@@]2(C(=O)NS(=O)(=O)C2CC2)NC(=O)C2C[C@@H](OC(=O)N3Cc4cccc(F)c4C3)CN2C1=O)Oc1ccc2c(c1)B(O)OC2 (some centres undefined)
19 | 172 nM | O=C(N[C@H]1CCCCC/C=C\[C@@H]2C[C@@]2(C(=O)NS(=O)(=O)C2CC2)NC(=O)C2C[C@@H](OC(=O)N3Cc4cccc(F)c4C3)CN2C1=O)Oc1ccc2c(c1)COB2O (some centres undefined)
20 | 0.9 nM | O=C(NCc1ccc2c(c1)B(O)OC2)N[C@H]1CCCCC/C=C\[C@@H]2C[C@@]2(C(=O)NS(=O)(=O)C2CC2)NC(=O)C2C[C@@H](OC(=O)N3Cc4cccc(F)c4C3)CN2C1=O (some centres undefined)
21 | 1.5 nM | O=C(Nc1cc2c(cc1F)COB2O)N[C@H]1CCCCC/C=C\[C@@H]2C[C@@]2(C(=O)NS(=O)(=O)C2CC2)NC(=O)C2C[C@@H](OC(=O)N3Cc4cccc(F)c4C3)CN2C1=O (some centres undefined)
22 | 1.2 nM | CC1OB(O)c2cc(NC(=O)N[C@H]3CCCCC/C=C\[C@@H]4C[C@@]4(C(=O)NS(=O)(=O)C4CC4)NC(=O)C4C[C@@H](OC(=O)N5Cc6cccc(F)c6C5)CN4C3=O)c(F)cc21 (some centres undefined)
23 | 3.9 nM | COc1cnc(O[C@@H]2CC3C(=O)N[C@]4(C(=O)NS(=O)(=O)C5CC5)C[C@H]4/C=C\CCCCC[C@H](NC(=O)Nc4ccc5c(c4)B(O)OC5)C(=O)N3C2)c2cc(Cl)ccc12 (some centres undefined)
24 | 3.9 nM | COc1cnc(O[C@@H]2CC3C(=O)N[C@]4(C(=O)NS(=O)(=O)C5CC5)C[C@H]4/C=C\CCCCC[C@H](NC(=O)NCc4ccc5c(c4)B(O)OC5)C(=O)N3C2)c2cc(Cl)ccc12 (some centres undefined)
25 | 1.2 nM | COc1ccc2c(O[C@@H]3CC4C(=O)N[C@]5(C(=O)NS(=O)(=O)C6CC6)C[C@H]5/C=C\CCCCC[C@H](NC(=O)Nc5ccc6c(c5)B(O)OC6)C(=O)N4C3)cc(-c3nc(C(C)C)cs3)nc2c1C (some centres undefined)
26 | 0.5 nM | COc1ccc2c(O[C@@H]3CC4C(=O)N[C@]5(C(=O)NS(=O)(=O)C6CC6)C[C@H]5/C=C\CCCCC[C@H](NC(=O)NCc5ccc6c(c5)B(O)OC6)C(=O)N4C3)cc(-c3nc(C(C)C)cs3)nc2c1C (some centres undefined)
27 | 1.1 nM | CC(C)(C)OC(=O)N[C@H]1CCCCC/C=C\[C@@H]2C[C@@]2(C(=O)NS(=O)(=O)C2CC2)NC(=O)[C@@H]2C[C@@H](OC(=O)N3Cc4cccc(F)c4C3)CN2C1=O [DANOPREVIR]
28 | 1.4 nM | COc1ccc2c(O[C@@H]3C[C@H]4C(=O)N[C@]5(C(=O)NS(=O)(=O)C6CC6)C[C@H]5/C=C\CCCCN(C)C(=O)[C@@H]4C3)cc(-c3nc(C(C)C)cs3)nc2c1C [SIMEPREVIR]

Test system: Hepatitis C virus
Assay: Antiviral activity against HCV 1a infected in human Huh-7 cells after 48hrs by luciferase assay
Type: functional, organism-based, Hepacivirus hominis
Settings: subtype 1a, Huh-7, 48 h
Summary of the method: as §2

Row | EC50 | SMILES
29 | 159 nM | O=C(Nc1ccc2c(c1)B(O)OC2)N[C@H]1CCCCC/C=C\[C@@H]2C[C@@]2(C(=O)NS(=O)(=O)C2CC2)NC(=O)C2C[C@@H](OC(=O)N3Cc4cccc(F)c4C3)CN2C1=O (some centres undefined)
30 | 661 nM | O=C(N[C@H]1CCCCC/C=C\[C@@H]2C[C@@]2(C(=O)NS(=O)(=O)C2CC2)NC(=O)C2C[C@@H](OC(=O)N3Cc4cccc(F)c4C3)CN2C1=O)Oc1ccc2c(c1)B(O)OC2 (some centres undefined)
31 | 3550 nM | O=C(N[C@H]1CCCCC/C=C\[C@@H]2C[C@@]2(C(=O)NS(=O)(=O)C2CC2)NC(=O)C2C[C@@H](OC(=O)N3Cc4cccc(F)c4C3)CN2C1=O)Oc1ccc2c(c1)COB2O (some centres undefined)
32 | 160 nM | O=C(NCc1ccc2c(c1)B(O)OC2)N[C@H]1CCCCC/C=C\[C@@H]2C[C@@]2(C(=O)NS(=O)(=O)C2CC2)NC(=O)C2C[C@@H](OC(=O)N3Cc4cccc(F)c4C3)CN2C1=O (some centres undefined)
33 | 35 nM | O=C(Nc1cc2c(cc1F)COB2O)N[C@H]1CCCCC/C=C\[C@@H]2C[C@@]2(C(=O)NS(=O)(=O)C2CC2)NC(=O)C2C[C@@H](OC(=O)N3Cc4cccc(F)c4C3)CN2C1=O (some centres undefined)
34 | 20 nM | CC1OB(O)c2cc(NC(=O)N[C@H]3CCCCC/C=C\[C@@H]4C[C@@]4(C(=O)NS(=O)(=O)C4CC4)NC(=O)C4C[C@@H](OC(=O)N5Cc6cccc(F)c6C5)CN4C3=O)c(F)cc21 (some centres undefined)
35 | 60.3 nM | COc1cnc(O[C@@H]2CC3C(=O)N[C@]4(C(=O)NS(=O)(=O)C5CC5)C[C@H]4/C=C\CCCCC[C@H](NC(=O)Nc4ccc5c(c4)B(O)OC5)C(=O)N3C2)c2cc(Cl)ccc12 (some centres undefined)
36 | 50.1 nM | COc1cnc(O[C@@H]2CC3C(=O)N[C@]4(C(=O)NS(=O)(=O)C5CC5)C[C@H]4/C=C\CCCCC[C@H](NC(=O)NCc4ccc5c(c4)B(O)OC5)C(=O)N3C2)c2cc(Cl)ccc12 (some centres undefined)
37 | 12.5 nM | COc1ccc2c(O[C@@H]3CC4C(=O)N[C@]5(C(=O)NS(=O)(=O)C6CC6)C[C@H]5/C=C\CCCCC[C@H](NC(=O)Nc5ccc6c(c5)B(O)OC6)C(=O)N4C3)cc(-c3nc(C(C)C)cs3)nc2c1C (some centres undefined)
38 | 4.2 nM | COc1ccc2c(O[C@@H]3CC4C(=O)N[C@]5(C(=O)NS(=O)(=O)C6CC6)C[C@H]5/C=C\CCCCC[C@H](NC(=O)NCc5ccc6c(c5)B(O)OC6)C(=O)N4C3)cc(-c3nc(C(C)C)cs3)nc2c1C (some centres undefined)
39 | 1 nM | CC(C)(C)OC(=O)N[C@H]1CCCCC/C=C\[C@@H]2C[C@@]2(C(=O)NS(=O)(=O)C2CC2)NC(=O)[C@@H]2C[C@@H](OC(=O)N3Cc4cccc(F)c4C3)CN2C1=O [DANOPREVIR]
40 | 2.3 nM | COc1ccc2c(O[C@@H]3C[C@H]4C(=O)N[C@]5(C(=O)NS(=O)(=O)C6CC6)C[C@H]5/C=C\CCCCN(C)C(=O)[C@@H]4C3)cc(-c3nc(C(C)C)cs3)nc2c1C [SIMEPREVIR]

Test system: Rattus norvegicus
Assay: (§3) Oral bioavailability in rat
Type: ADME, organism-based
Settings: in vivo, BLD = below limit of detection
Summary of the method: as §1

Row | F | SMILES
41 | BLD | COc1ccc2c(O[C@@H]3CC4C(=O)N[C@]5(C(=O)NS(=O)(=O)C6CC6)C[C@H]5/C=C\CCCCC[C@H](NC(=O)NCc5ccc6c(c5)B(O)OC6)C(=O)N4C3)cc(-c3nc(C(C)C)cs3)nc2c1C (some centres undefined)

Test system: not listed separately
Assay: as §3
Type: ADME, organism-based
Settings: in vivo
Summary of the method: as §1

Row | bioavailability | SMILES
42 | 0.5% | O=C(Nc1ccc2c(c1)B(O)OC2)N[C@H]1CCCCC/C=C\[C@@H]2C[C@@]2(C(=O)NS(=O)(=O)C2CC2)NC(=O)C2C[C@@H](OC(=O)N3Cc4cccc(F)c4C3)CN2C1=O (some centres undefined)
43 | 0.7% | O=C(NCc1ccc2c(c1)B(O)OC2)N[C@H]1CCCCC/C=C\[C@@H]2C[C@@]2(C(=O)NS(=O)(=O)C2CC2)NC(=O)C2C[C@@H](OC(=O)N3Cc4cccc(F)c4C3)CN2C1=O (some centres undefined)
44 | 20% | CC(C)(C)OC(=O)N[C@H]1CCCCC/C=C\[C@@H]2C[C@@]2(C(=O)NS(=O)(=O)C2CC2)NC(=O)[C@@H]2C[C@@H](OC(=O)N3Cc4cccc(F)c4C3)CN2C1=O [DANOPREVIR]
